Measured values from BindingDB's records for doi:10.1021/jm0003900 (Ferring Research Institute, 2001).
*1 amine or outer side, *2 acyl side, *3 side chain or, on linkers, in order; H or OH if unused. Where a SMILES comes first, the peptide text is derived from it. [ ]: non-standard residue; d: D form. Phe(4-NH(5-NH2triazol-3-yl)) = Nc1nc(Nc2ccc(C[C@H](N)C(=O)O)cc2)n[nH]1; X1 = Nc1nc(Nc2ccc(C[C@@H](N[*:1])C(=O)[*:2])cc2)n[nH]1; dPhe(4-Cl) = N[C@H](Cc1ccc(Cl)cc1)C(=O)O; d2Nal = N[C@H](Cc1ccc2ccccc2c1)C(=O)O; Lys(iPr) = CC(C)NCCCC[C@H](N)C(=O)O; d3Pal = N[C@H](Cc1cccnc1)C(=O)O

Target: T1, Gonadotropin-releasing hormone receptor (Homo sapiens, UniProt P30968)
T1 sequence (P30968 whole entry): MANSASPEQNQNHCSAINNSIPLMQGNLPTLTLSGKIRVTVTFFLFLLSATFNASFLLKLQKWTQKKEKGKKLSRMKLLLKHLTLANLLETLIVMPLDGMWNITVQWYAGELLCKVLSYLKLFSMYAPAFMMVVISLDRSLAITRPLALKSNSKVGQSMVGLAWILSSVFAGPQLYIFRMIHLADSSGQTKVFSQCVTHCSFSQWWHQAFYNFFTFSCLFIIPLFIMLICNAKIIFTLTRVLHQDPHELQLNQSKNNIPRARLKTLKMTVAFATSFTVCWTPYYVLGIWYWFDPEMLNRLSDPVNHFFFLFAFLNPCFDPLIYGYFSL
Assay: Competitive antagonism of GnRH-induced response in the reporter gene assay
How it was run: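 Same HEK293 human GnRH receptor luciferase reporter cells. Seven-point GnRH curve (10 µM to 10 pM final) run in duplicate without or with four to five increasing compound concentrations (10 min preincubation, 37 °C), then 5 h and luminescence. GnRH EC50 at each level by four-parameter logistic fit, giving pA2; mean of two determinations in duplicate.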

| Kd [nM] | Compound |
| --- | --- |
| 1.58 | CC(=O)N[C@H](Cc1ccc2ccccc2c1)C(=O)N[C@H](Cc1ccc(Cl)cc1)C(=O)N[C@H](Cc1cccnc1)C(=O)N[C@@H](CO)C(=O)N[C@@H](Cc1ccc(Nc2n[nH]c(N)n2)cc1)C(=O)N[C@H](Cc1ccc(Nc2n[nH]c(N)n2)cc1)C(=O)N[C@@H](CC(C)C)C(=O)N[C@@H](CCCCNC(C)C)C(=O)N1CCC[C@H]1C(=O)N[C@H](C)C(N)=O [Ac-D-Nal-[D-(pCl)Phe]-D-Pal-Ser-[Aph(Atz)]-D-[Aph(Atz)]-Leu-ILys-Pro-DAla-NH2] (Ac-[d2Nal][dPhe(4-Cl)][d3Pal]S[Phe(4-NH(5-NH2triazol-3-yl))][X1]L[Lys(iPr)]P[dA]-NH2) |
| 0.631 | CC(=O)Nc1ccc(C[C@@H](NC(=O)[C@H](Cc2ccc(NC(=O)C3CNC(=O)N3)cc2)NC(=O)[C@H](CO)NC(=O)[C@@H](Cc2cccnc2)NC(=O)[C@@H](Cc2ccc(Cl)cc2)NC(=O)[C@@H](Cc2ccc3ccccc3c2)NC(C)=O)C(=O)N[C@@H](CC(C)C)C(=O)N[C@@H](CCCCNC(C)C)C(=O)N2CCC[C@H]2C(=O)N[C@H](C)C(N)=O)cc1 (stereo partly drawn) [Ac-D-Nal-[D-(pCl)Phe]-D-Pal-Ser-[Aph(Imz)]-D-[Aph(Ac)]-Leu-ILys-Pro-DAla-NH2] |
